This is an account of results in ChEMBL document CHEMBL1165965, “Synthesis and structure-activity relationships of 1,2,3,4-tetrahydropyrido[2,3-b]pyrazines as potent and selective inhibitors of the anaplastic lymphoma kinase” (Bioorg Med Chem, 2010).

pIC50: −log10 of the molar value.

The target of assay [1] is Platelet-derived growth factor receptor beta (Homo sapiens) (UniProt P09619). The experiment in a line: Inhibition of PDGFRB at 1 uM.
Assay [2] addresses ALK tyrosine kinase receptor (Homo sapiens, UniProt Q9UM73). The experiment in a line: Inhibition of ALK by time-resolved fluorescence assay. A digest of the protocol:
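Baculovirus-expressed ALK (30 ng/ml) on plates coated with GST–PLC-gamma substrate in TBS. Reaction ran 15 min at 37 °C. Europium-labeled anti-phosphotyrosine antibody was added for 1 h at 37 °C, then enhancement solution for 30 min, and TRF was read. IC50 came from a variable-slope sigmoidal fit of % inhibition vs log concentration.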

Assay [3] deals with Tyrosine-protein kinase JAK1 (Homo sapiens) (UniProt P23458). The experiment in a line: Inhibition of JAK1 JH1 catalytic domain at 1 uM. A digest of the protocol: (§1)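 Single-concentration screen on the Ambit KINOMEscan platform, run against a panel of 250–400 kinases. Per-kinase inhibition was also summarized as S(90), the fraction of kinases inhibited by more than 90%.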
Assay [4] addresses Mitogen-activated protein kinase 14 (Homo sapiens) (UniProt Q16539). The experiment in a line: Inhibition of p38-alpha at 1 uM.
In assay [5] the target is T1, Mitogen-activated protein kinase kinase kinase 2 (Homo sapiens) (UniProt Q9Y2U5).
T1 sequence (whole entry): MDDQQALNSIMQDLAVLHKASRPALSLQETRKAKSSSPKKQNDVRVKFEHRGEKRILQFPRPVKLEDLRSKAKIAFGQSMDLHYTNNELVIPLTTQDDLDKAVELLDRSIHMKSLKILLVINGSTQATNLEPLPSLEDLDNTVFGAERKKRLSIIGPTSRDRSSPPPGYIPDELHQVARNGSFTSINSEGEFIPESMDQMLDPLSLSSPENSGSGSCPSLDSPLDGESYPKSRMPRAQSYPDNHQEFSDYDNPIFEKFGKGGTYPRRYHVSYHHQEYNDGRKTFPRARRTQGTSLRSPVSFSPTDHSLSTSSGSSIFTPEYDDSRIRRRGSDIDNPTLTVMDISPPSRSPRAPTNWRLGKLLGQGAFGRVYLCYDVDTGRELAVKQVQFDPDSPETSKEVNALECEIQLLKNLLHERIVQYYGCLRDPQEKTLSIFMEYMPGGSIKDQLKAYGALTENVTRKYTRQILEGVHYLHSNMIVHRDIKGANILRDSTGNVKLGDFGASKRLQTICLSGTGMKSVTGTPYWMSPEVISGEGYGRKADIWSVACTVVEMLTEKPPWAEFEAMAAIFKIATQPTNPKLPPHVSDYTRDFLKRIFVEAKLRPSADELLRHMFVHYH
The experiment in a line: Inhibition of MAP3K2 at 1 uM.

The target of assay [6] is Ribosomal protein S6 kinase alpha-6 (Homo sapiens) (UniProt Q9UK32). The experiment in a line: Inhibition of RPS6KA6 C-terminal domain2 at 1 uM.
For assay [7], the target named is Myosin-IIIa (Homo sapiens) (UniProt Q8NEV4). The experiment in a line: Inhibition of MYO3A at 1 uM.
Assay [8] addresses Mitogen-activated protein kinase kinase kinase 11 (Homo sapiens) (UniProt Q16584). The experiment in a line: Inhibition of MLK3 at 1 uM. A digest of the protocol:
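Kinase-panel screen using KINOMEscan technology, with 250–400 kinases per panel. Each compound was tested at a single concentration, and inhibition of each kinase was recorded. Selectivity was summarised as S(90), the fraction of kinases inhibited by more than 90%.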

Assay [9] addresses Fibroblast growth factor receptor 4 (Homo sapiens) (UniProt P22455). The experiment in a line: Inhibition of FGFR4 at 1 uM. A digest of the protocol: as §1
Assay [10] deals with T2, Myosin-IIIb (Homo sapiens) (UniProt Q8WXR4).
T2 sequence (whole entry): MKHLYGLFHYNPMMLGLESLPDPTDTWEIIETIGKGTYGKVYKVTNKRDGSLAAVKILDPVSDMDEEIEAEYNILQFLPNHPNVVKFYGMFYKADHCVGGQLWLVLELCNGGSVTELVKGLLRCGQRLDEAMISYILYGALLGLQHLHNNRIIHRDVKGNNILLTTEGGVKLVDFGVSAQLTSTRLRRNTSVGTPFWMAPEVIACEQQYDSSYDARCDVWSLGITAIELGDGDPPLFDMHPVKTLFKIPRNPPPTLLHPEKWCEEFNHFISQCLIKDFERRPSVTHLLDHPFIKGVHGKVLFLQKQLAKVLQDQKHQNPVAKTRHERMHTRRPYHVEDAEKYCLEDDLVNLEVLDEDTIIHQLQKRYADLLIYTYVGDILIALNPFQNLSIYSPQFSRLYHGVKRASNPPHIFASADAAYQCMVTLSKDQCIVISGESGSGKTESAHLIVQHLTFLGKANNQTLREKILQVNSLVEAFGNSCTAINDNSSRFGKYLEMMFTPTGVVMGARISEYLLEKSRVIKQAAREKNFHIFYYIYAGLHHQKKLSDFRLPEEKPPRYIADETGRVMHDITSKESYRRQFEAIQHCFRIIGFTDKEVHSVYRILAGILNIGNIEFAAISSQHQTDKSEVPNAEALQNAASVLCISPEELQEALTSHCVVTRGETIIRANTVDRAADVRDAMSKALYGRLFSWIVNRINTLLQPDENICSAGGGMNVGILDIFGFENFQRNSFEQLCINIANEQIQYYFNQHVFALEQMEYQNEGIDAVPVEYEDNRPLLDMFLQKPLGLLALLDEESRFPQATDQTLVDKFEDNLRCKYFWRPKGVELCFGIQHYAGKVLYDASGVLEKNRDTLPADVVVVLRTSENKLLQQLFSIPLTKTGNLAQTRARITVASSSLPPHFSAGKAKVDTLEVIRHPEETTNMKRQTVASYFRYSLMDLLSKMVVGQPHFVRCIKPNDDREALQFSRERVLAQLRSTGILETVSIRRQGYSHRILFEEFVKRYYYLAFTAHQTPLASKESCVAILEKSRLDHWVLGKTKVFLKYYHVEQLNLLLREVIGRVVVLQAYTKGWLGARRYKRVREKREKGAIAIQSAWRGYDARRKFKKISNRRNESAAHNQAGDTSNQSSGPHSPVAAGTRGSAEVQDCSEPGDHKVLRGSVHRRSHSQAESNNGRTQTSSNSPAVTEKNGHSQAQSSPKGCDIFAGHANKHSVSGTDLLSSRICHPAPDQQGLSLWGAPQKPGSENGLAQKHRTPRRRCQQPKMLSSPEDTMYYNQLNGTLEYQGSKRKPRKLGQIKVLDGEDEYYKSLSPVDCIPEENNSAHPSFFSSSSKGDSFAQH
The experiment in a line: Inhibition of MYO3B at 1 uM.

Chain of Fibroblast growth factor receptor 4 (Homo sapiens) (P22455 22-802 limits assumed): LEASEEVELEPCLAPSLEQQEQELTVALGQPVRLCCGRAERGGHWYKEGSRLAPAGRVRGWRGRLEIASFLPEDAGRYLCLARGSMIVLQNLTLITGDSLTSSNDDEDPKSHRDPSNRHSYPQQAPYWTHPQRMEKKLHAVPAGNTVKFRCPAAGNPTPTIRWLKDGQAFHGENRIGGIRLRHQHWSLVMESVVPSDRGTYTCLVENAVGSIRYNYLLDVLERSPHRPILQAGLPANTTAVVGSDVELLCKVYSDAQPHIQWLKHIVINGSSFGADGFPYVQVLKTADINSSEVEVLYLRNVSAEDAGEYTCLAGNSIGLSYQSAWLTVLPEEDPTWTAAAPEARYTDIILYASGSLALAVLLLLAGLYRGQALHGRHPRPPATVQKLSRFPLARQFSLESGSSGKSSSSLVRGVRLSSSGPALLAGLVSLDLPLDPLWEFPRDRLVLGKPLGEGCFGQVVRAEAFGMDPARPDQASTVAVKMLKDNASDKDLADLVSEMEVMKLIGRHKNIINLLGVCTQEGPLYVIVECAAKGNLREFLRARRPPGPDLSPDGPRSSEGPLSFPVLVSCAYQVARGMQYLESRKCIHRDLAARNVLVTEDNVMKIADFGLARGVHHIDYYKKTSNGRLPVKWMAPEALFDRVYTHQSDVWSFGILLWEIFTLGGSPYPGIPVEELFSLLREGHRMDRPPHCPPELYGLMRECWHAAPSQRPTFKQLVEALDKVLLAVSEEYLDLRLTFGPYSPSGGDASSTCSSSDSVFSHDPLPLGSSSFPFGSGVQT
Chain of Mitogen-activated protein kinase 14 (Homo sapiens) (Q16539 whole entry): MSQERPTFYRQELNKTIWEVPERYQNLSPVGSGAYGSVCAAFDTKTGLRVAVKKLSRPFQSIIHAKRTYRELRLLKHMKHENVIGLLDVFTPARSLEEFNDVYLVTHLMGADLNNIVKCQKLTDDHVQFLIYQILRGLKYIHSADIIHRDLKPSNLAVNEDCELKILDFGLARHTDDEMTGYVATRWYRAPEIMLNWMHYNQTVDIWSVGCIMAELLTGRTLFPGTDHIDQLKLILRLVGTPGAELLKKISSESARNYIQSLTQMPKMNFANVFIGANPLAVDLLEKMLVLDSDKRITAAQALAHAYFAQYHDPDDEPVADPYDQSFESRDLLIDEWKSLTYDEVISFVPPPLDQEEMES
Chain of Ribosomal protein S6 kinase alpha-6 (Homo sapiens) (Q9UK32 whole entry, the tested form may be a part): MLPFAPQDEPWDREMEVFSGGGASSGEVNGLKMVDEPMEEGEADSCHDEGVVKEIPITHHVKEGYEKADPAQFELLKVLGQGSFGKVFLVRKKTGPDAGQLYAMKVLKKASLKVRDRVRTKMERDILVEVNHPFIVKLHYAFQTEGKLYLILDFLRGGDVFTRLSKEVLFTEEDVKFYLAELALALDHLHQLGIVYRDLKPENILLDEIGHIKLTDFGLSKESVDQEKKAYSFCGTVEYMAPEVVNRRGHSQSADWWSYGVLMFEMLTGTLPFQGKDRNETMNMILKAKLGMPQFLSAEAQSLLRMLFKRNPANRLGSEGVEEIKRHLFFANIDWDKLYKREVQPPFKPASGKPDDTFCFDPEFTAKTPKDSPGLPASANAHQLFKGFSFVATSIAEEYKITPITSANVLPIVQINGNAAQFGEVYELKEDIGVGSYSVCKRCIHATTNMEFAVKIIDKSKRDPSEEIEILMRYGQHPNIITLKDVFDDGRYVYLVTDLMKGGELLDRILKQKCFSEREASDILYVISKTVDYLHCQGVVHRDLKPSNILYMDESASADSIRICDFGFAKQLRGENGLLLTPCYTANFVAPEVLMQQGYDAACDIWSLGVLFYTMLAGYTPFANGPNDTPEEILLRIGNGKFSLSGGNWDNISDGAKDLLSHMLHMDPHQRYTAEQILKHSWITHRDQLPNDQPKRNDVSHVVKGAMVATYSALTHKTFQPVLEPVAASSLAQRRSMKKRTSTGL
Chain of Platelet-derived growth factor receptor beta (Homo sapiens) (P09619 whole entry): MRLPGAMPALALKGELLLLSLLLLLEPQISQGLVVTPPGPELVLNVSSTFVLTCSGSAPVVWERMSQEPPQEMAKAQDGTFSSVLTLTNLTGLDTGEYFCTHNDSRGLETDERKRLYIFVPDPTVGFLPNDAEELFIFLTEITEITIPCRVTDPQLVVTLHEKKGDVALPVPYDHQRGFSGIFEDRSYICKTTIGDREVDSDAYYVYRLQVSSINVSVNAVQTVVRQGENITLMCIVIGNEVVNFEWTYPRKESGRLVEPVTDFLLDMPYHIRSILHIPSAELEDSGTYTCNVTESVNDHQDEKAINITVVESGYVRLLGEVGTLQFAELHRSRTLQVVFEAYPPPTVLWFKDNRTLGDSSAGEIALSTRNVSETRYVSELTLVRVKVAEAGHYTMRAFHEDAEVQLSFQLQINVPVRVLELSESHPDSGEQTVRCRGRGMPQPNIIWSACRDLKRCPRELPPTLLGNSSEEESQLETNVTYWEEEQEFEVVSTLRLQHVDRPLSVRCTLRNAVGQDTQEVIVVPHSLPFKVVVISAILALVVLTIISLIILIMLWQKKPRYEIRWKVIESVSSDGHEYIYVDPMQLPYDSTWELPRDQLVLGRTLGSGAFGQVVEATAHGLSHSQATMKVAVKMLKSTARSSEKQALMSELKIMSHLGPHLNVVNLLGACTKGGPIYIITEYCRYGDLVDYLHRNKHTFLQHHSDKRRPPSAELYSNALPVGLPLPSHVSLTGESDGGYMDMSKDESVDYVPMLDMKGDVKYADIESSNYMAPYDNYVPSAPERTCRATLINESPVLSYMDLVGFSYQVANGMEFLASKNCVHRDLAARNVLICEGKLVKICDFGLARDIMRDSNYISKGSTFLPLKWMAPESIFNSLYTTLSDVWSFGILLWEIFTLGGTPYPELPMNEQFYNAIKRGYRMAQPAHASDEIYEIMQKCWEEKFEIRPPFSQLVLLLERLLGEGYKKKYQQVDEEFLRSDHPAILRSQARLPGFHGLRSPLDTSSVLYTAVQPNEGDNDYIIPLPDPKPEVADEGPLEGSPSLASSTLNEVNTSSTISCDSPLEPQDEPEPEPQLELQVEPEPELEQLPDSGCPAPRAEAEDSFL
Chain of Myosin-IIIa (Homo sapiens) (Q8NEV4 whole entry): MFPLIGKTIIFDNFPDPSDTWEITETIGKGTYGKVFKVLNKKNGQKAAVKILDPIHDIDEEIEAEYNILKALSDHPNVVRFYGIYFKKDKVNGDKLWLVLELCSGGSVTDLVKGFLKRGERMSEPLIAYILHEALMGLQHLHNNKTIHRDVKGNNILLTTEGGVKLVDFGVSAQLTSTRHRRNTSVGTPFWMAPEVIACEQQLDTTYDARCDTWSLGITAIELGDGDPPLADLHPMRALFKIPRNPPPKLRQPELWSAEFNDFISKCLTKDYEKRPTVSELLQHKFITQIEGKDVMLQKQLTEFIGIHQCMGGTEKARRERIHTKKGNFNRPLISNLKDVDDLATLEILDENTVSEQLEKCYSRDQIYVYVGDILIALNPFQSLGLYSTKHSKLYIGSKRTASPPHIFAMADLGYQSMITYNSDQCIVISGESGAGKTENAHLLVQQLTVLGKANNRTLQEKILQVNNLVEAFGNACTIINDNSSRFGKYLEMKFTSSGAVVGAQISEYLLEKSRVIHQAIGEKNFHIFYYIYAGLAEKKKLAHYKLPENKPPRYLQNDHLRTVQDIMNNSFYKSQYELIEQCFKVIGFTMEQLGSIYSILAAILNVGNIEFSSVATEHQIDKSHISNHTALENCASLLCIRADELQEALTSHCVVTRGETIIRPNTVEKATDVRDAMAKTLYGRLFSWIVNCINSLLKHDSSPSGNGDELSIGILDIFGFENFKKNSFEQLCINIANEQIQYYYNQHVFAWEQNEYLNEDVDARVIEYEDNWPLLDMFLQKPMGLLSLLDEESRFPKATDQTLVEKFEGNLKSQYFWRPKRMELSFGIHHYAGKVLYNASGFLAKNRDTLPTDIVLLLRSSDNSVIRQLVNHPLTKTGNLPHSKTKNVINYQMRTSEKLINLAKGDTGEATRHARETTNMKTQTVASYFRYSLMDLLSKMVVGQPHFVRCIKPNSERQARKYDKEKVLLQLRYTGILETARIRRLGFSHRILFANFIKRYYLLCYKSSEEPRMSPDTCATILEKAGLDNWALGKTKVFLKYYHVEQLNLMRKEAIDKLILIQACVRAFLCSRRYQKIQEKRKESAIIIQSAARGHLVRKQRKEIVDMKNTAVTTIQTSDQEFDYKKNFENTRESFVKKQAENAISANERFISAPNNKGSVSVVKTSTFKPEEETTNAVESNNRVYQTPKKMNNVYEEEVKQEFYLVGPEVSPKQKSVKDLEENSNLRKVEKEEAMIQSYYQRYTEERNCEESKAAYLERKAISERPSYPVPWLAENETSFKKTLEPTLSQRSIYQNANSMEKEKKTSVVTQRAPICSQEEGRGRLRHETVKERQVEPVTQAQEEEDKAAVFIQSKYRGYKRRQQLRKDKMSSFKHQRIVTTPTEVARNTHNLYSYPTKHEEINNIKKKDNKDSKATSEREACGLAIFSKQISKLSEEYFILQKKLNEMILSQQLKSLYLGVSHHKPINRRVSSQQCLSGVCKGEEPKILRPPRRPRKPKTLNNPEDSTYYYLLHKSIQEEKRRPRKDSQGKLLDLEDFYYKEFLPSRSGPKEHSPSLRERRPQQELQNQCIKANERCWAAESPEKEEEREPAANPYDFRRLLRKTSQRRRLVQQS

Turning to `FC(F)(F)c1ccc(Cl)cc1CN1CCNc2ncc(-c3ccnc(N4CCNCC4)c3)cc21`, the inhibition (in general, the change of the read-out against control, counted positive when it falls) in [1] is 92%; in assay [3] it was 78%; in [4], below 50%; in assay [5], 93%; in assay [6], below 50%; in assay [7] it was below 50%. For the same compound, the inhibition in assay [8], in [9] and in assay [10] was below 50% throughout. The pIC50 – broadly, the IC50 on a negative log10 scale, so that one unit is a factor of ten – in assay [2] was 8.00.

Turning to `CN1CCN(c2ccc(-c3cnc4c(c3)N(Cc3cc(Cl)ccc3Cl)CCN4)cn2)CC1`, the inhibition in [1] was below 50%; in [3], 89%; in assay [4], below 50%; in assay [5] it was below 50%; in assay [6], below 50%; in [7], below 50%. In addition, the inhibition in assay [8], in assay [9] and in assay [10] was below 50% each time. Further, the pIC50 in [2] is 7.96.

Consider `COC1CCN(C(=O)c2ccc(-c3cnc4c(c3)N(Cc3cc(Cl)ccc3C(F)(F)F)CCN4)cc2)CC1`, for which the inhibition in assay [1], in assay [3], in assay [4], in assay [6], in assay [8] and in [9] was below 50% throughout. In addition, the negative logarithm of the IC50 (pIC50) in assay [2] was 7.40.

`O=C(c1ccc(-c2cnc3c(c2)N(Cc2cc(Cl)ccc2C(F)(F)F)CCN3)cc1)N1CCCCC1`: the inhibition in assay [1], in assay [3], in assay [4], in assay [6], in [8] and in assay [9] was below 50% throughout. For the same compound, the pIC50 in assay [2] is 6.92.

Take `O=C(O)c1ccc(-c2cnc3c(c2)N(Cc2cc(Cl)ccc2C(F)(F)F)CCN3)cc1`: the inhibition in [1], in assay [4], in [6], in assay [8] and in [9] was below 50% each time. The compound further had a negative-log IC50 (pIC50) in [2] of 5.89.

Consider `CN1CCN(c2ccc(-c3cnc4c(c3)N(Cc3cc(F)ccc3F)CCN4)cn2)CC1`, for which the inhibition in assay [1] is below 50%; in assay [3], 88%; in assay [4], below 50%; in assay [5], below 50%; in [6], below 50%; in assay [7] it was below 50%. In addition, the inhibition in assay [8], in [9] and in [10] was below 50% each time. Further, the pIC50 in assay [2] was 7.48.

Regarding `O=C(c1ccc(-c2cnc3c(c2)N(Cc2cc(Cl)ccc2C(F)(F)F)CCN3)cc1)N1CCC(N2CCCC2)CC1`, the inhibition in assay [1] is 76.4%; in assay [3], below 50%; in assay [4] it was below 50%; in assay [6] it was below 50%; in [8], below 50%; in [9], below 50%. This compound gave a pIC50 in [2] of 8.00.

For the compound `CN1CCN(c2ccc(-c3cnc4c(c3)N(Cc3c(F)ccc(F)c3Cl)CCN4)cn2)CC1`, the inhibition in assay [1], in assay [3], in [4], in assay [5], in assay [6] and in assay [7] was below 50% each time. Besides, the inhibition in assay [8], in assay [9] and in assay [10] was below 50% throughout.

On to `CC(=O)N1CCN(c2cc(-c3cnc4c(c3)N(Cc3cc(Cl)ccc3C(F)(F)F)CCN4)ccn2)CC1`, for which the inhibition in assay [1] is below 50%; in assay [3], 96%; in assay [4], below 50%; in assay [5] it was 81%; in assay [6] it was below 50%; in [7], below 50%. Also, the inhibition in assay [8], in [9] and in [10] was below 50% throughout. Moreover, the pIC50 in assay [2] was 7.77.

Consider `CN1CCN(c2ccc(-c3cnc4c(c3)N(Cc3cc(Cl)ccc3C(F)(F)F)CCN4)cn2)CC1`, for which the inhibition is below 50% in assay [1]; 93% in assay [3]; below 50% in assay [4]; 74% in assay [5]; below 50% in [6]; below 50% in assay [7]. Moreover, the inhibition in assay [8], in [9] and in assay [10] was below 50% throughout.
